Assay outcomes deposited in PubChem by several laboratories.
In the library only some 3.7% were active in any assay of this set; here they are far more common.
MDM2 E3 inh: Mdm2 E3 ligase (human) inhibition. Q00987. cell-based MDM2 ubiquitination luciferase reporter, 2 h; 0 = plate control, 100 = twice control, blank-subtracted. signal enhancement, % at 5 µM. hit rate 0.11% among 210,000. AID 1230;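 active means signal enhancement of 30% or more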;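 further: luminescence tracks abundance of the self-degrading MDM2-luciferase fusion protein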
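Test system: stable mammalian line carrying autodegrading MDM2–luciferase fusion reporter; quantity: 2000 cells in each well; times: 4 h cell settling then 2 h compound exposure, 37 °C; detection: luminescence with SteadyLite reagent, 15 min at room temperature; evaluation: percent signal gain over controls, blank-subtracted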
Beta2AR agonist: human beta-2 adrenergic receptor agonism by FAP. response, % (test concentration not listed). Am2.2-beta2AR cells, FAP receptor internalization, flow cytometry. P07550. AID 504454. hit rate 0.43% among 340,000;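 active means response above a set limit, near 3 SD of response in nonfluorescent compounds, cut at about 42% in these data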
Target sequence (P07550 whole entry, looked up): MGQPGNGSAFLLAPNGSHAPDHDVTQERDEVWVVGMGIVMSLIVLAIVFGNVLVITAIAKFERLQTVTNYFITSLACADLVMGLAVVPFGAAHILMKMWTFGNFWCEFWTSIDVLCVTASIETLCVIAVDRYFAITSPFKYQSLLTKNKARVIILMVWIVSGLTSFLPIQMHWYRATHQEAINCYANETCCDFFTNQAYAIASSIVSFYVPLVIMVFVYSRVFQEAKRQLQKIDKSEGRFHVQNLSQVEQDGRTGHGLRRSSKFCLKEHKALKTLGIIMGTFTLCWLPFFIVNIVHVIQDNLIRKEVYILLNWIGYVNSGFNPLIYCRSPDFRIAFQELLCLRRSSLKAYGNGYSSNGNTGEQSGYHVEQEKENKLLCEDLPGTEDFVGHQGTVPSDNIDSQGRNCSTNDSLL
UPR XBP1 act: activators of adaptive arm of unfolded protein response (XBP1) | CHO-XBP1 luciferase reporter, IRE1-XBP1 UPR activation, luminescence; percent of tunicamycin response, DMSO as zero | activation, % at 20 µM | hit rate 0.33% among 330,000 | AID 463104;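 active means versus positive control, 20 µM dose yields 30% or more activation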;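 further: 100% = tunicamycin at 10 µg/mL and 0% = DMSO only wells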
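Material: IRE1-XBP1 luciferase reporter CHO line / Quantity: one thousand reporter cells per well / Buffer or medium: F12 with 10% serum / Compound: 20 µM single concentration, DMSO 1% / Times: 6 h treatment, 37 °C / Detection: Steady-Glo luciferase glow luminescence, 10 min after reagent addition / Benchmarks: tunicamycin high, DMSO low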
Dynein transport: blocks dynein driven cargo transport along microtubules; 3617.4 mouse cells, GR-EGFP nuclear translocation imaging; test concentration mostly 20 µM; stimulated with dexamethasone, 1 µM; active compounds read low; z-score, hits read low; hit rate 0.47% among 220,000;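 active means plate z-score of nuclear minus cytoplasmic receptor signal below a set negative limit, without overly bright fluorescence or cell loss, cut at about -3.5 in these data, passing the limit was not always enough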;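 further: z-score of nuclear minus cytoplasmic ring GR-EGFP intensity difference per well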
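Buffer or medium: tet-free medium with charcoal-stripped serum / Also added: dexamethasone agonist, 1.0 µM final, for 30 min / Timing: induction 48 h, compound 1 h, agonist 30 min / Measured by: high-content fluorescence imaging after fixation / Read-out: nuclear-to-cytoplasmic GR-EGFP distribution per well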
CHOP UPR activ: activators of apoptotic arm of unfolded protein response (CHOP); CHO-CHOP luciferase reporter, UPR activation, luminescence; percent of tunicamycin response over DMSO baseline; activation, % at 10 µM; hit rate 0.34% among 330,000; AID 449763;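 active means at 10 µM dose, activation of 40% or more, normalized to positive control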;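 further: 100% = tunicamycin at 10 µg/mL and 0% = DMSO alone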
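Assay system: CHO-CHOP cells, stable luciferase reporter of PERK-eIF2a-CHOP signalling / Buffer or medium: F12 plus 10% serum / Compound dosing: one dose, 10 µM in 0.5% DMSO / Times: 6 h compound treatment, 37 °C / Technique: luciferase luminescence / Read-out: % reporter activation, DMSO baseline versus tunicamycin full activation / Benchmarks: tunicamycin and DMSO controls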
Mdm2 MdmX PPI: human Mdm2/MdmX binding inhibition; SaOS-2 split-luciferase Mdm2/MdmX complementation, luminescence; inhibition, % at 8 µM; hit rate 3% among 330,000; AID 485346;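 active means inhibition of at least 50% at 8 µM in the primary screen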
Mdm2 MdmX conf: human Mdm2/MdmX binding inhibition, confirmed; shares compounds with Mdm2 MdmX PPI; luminescent assay; inhibition, % at 8 µM; hit rate 55% among 10,000; in the data active means inhibition above about 40%
FLuc counter: inhibits full-length luciferase, flagging false Mdm2/MdmX hits | shares compounds with Mdm2 MdmX PPI | SaOS-2 full-length luciferase counterscreen, luminescence | inhibition, % at 8 µM | hit rate 77% among 6,200;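 active means mean inhibition at 8 µM reaching about 37%, which flags the compound as non-specific, limit read from the data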;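 further: p53-null SaOS-2 cells with luciferase driven by a doxycycline-inducible promoter; compound on cells about two nights before reading with doxycycline added after day one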
* hit, by the source's call; / = not tested or not shown.

SMILES	MDM2 E3 inh	Beta2AR agonist	UPR XBP1 act	Dynein transport	CHOP UPR activ	Mdm2 MdmX PPI	Mdm2 MdmX conf	FLuc counter
c1ccc(-c2nc(NCc3cccs3)c3ccccc3n2)cc1	/	-5	-5	/	0	2	/	/
COc1ccc(/C=N/OCC(=O)N=Nc2c(O)[nH]c3ccc(Br)cc23)cc1OC	12	-16	2	0.051	-2	10	/	/
CC(C)C[C@H](NC(=O)c1nc[nH]c1C(=O)N[C@@H](CC(C)C)C(=O)OCc1ccccc1)C(=O)OCc1ccccc1	/	8	6	/	0	58*	0	/
CC[C@]12c3[nH]c4ccc(Cl)cc4c3CCN1C(=O)[C@@H](CC(=O)NCc1cccc(C(F)(F)F)c1)C[C@@H]2C(=O)N1CCN(C(=O)c2ccco2)CC1	/	-1	5	/	11	58*	10	/
Cc1[nH]c2ccc(C(=O)OCC(=O)NC3(C#N)CCCCC3)cc2c1C	/	4	-3	/	1	-10	/	/
O=C(NNC(=O)C12CC3CC(CC(C3)C1)C2)c1ccccn1	5	36	-1	-0.56	9	54*	54*	51*
CCN1CCN(c2nc3c(c(=O)[nH]c(=O)n3C)n2Cc2ccccc2F)CC1	/	2	-3	/	-1	-3	/	/
COC(=O)[C@]1(Cc2ccccc2)N[C@H](c2ccc(-c3ccccc3)cc2)[C@@H]2C(=O)N(C)C(=O)[C@@H]21	/	-11	-2	/	-1	30	/	/
COCCNC(=O)/C(C#N)=C/c1c(N2CCCCCC2)nc2ccccn2c1=O	/	-23	0	/	0	-4	/	/
NC(=S)N/N=C/c1c(O)ccc2ccccc12	-9	13	-5	0.42	-1	50*	36	45*
CN(CC(=O)Nc1ccc(Cl)cc1)C(=O)CCC1CCCC1	/	-3	0	/	2	11	/	/
COc1cccc(Cn2nnc(C(=O)Nc3cc(Cl)ccc3OC)c2N)c1	-10	5	13	-0.59	-2	16	/	/
CCc1ccccc1OCC(=O)Nc1cc(S(=O)(=O)N2CCOCC2)ccc1N1CCCCC1	/	4	-1	/	4	52*	41*	83*
O=C(N/N=C/c1ccc(F)cc1)c1sccc1OCc1ccc(F)cc1	-8	-25	3	-0.61	0	45	/	/
O=C(c1ccccc1F)n1c2c(c3ccccc31)CCCC2	/	5	-3	/	0	56*	44*	56*
COc1ccc(-c2cc(C)no2)cc1S(=O)(=O)N1CCN(c2cccc(C)c2)C(C)C1 (centres undefined)	/	-14	-6	/	-1	53*	45*	61*
CC(=O)c1c(C)[nH]c(C(=O)Nc2cccc(S(=O)(=O)N3CCCC3)c2)c1C	/	24	1	/	2	70*	20	/
CC[C@@H]1CC=C[C@H]2[C@H]1C(=O)N(Cc1ccccc1)[C@H]2c1ccoc1	-15	24	-2	-2.3	19	69*	9	/
Cc1ccc(C)c(C(=O)Cn2c(NCCO)nc3ccccc32)c1	/	3	-2	/	1	-4	/	/
CCN(CC)c1ccc(S(=O)(=O)N2CCOCC2)cc1NC(=O)c1cc(=O)c2ccccc2o1	-8	13	9	0.65	0	51*	23	/
COc1ccc(CCNC(=O)c2cc(-c3ccncc3)nc3ccc(S(=O)(=O)N4CCOCC4)cc23)cc1OC	/	17	-4	/	3	-3	/	/
COC(=O)C1=C(C)N(Cc2ccccc2)C(=NCc2ccc(OC)cc2)N[C@H]1c1ccccc1	/	28	2	/	1	65*	25	/
O=C(CCCOC(=O)c1ccc(O)cc1O)c1ccc(Br)cc1	/	-3	5	/	4	1	/	/
CCc1ccc2oc(C(=O)NCC(c3ccc(OC)cc3)N3CCCCC3)c(C)c2c1 (centres undefined)	/	-3	0	/	-1	38	/	/
Cc1ccc(S(=O)(=O)N2CCOCC2)cc1C(=O)Nc1ccccc1N1CCOCC1	/	-11	-4	/	-2	-4	/	/
SMILES	MDM2 E3 inh	Beta2AR agonist	UPR XBP1 act	Dynein transport	CHOP UPR activ	Mdm2 MdmX PPI	Mdm2 MdmX conf	FLuc counter
O=C(N/N=C/c1c(O)ccc2ccccc12)c1ccc(CO)nc1	/	2	-2	/	0	69*	66*	36*
Cc1cc2c(sc3c(C)ccc(C)c32)c(C)n1	-8	11	3	0.14	-2	24	/	/
COc1ccc(CCN2CCCn3c2nc2c3c(=O)n(CC(N)=O)c(=O)n2C)cc1OC	/	-17	-5	/	-1	-11	/	/
O=C(CN1C(=O)S/C(=C\C=C\c2ccccc2)C1=O)Nc1ccc(O)cc1	-2	-2	0	0.38	10	78*	42*	81*
O=C(CNc1cccc2ccccc12)N/N=C/c1ccc([N+](=O)[O-])o1	-2	13	-1	-0.19	1	51*	20	/
N#CC(C(=O)Nc1cccc(Cl)c1)=C1Nc2ccccc2N1	-3	-10	8	-1.2	2	24	/	/
Cc1nc2cc(N3CCCCC3)c(NC(=O)c3ccncc3)cc2c(=O)n1Cc1ccc(Cl)cc1	-26	/	9	-0.37	22	89*	-3	/
Cc1cc(C(=O)CN2C(=O)C(=O)N(Cc3ccccc3)C2=O)c(C)n1-c1ccccc1F	2	3	-2	-0.25	0	52*	51*	51*
C=CCC[C@@H](Cc1ccc(F)cc1)C(=O)OC[C@H](Cc1c[nH]c2ccccc12)NC(=O)[C@H](CC=C)CC(=O)N(CCO)Cc1ccccc1	/	3	2	/	8	88*	22	74*
COc1ccc(-c2cc(C(F)F)n3ncc(C(=O)N4CCN5CCCC5C4)c3n2)cc1 (centres undefined)	-21	-2	8	0.38	3	5	/	/
CCn1c(SCC(=O)N2CCOCC2)nc2sc3c(c2c1=O)CCCC3	-10	-5	-2	3.7	-1	22	/	/
Cc1sc2ncnc(Sc3ccccc3C(=O)O)c2c1C	-2	-2	0	0.09	4	26	/	/
CCOC(=O)c1[nH]c2c(c1C)C(=O)CC(c1ccc(OC)c(OC)c1)C2 (centres undefined)	-15	-5	-3	-1.3	-1	6	/	/
CCOC(=O)N1C(=O)[C@@](c2ccc(Cl)cc2)(C(C)C)N1C(=O)OCC	/	20	-5	/	31	88*	62*	33
